Source: ChEMBL document CHEMBL2380254, “Optimization of tocotrienols as antiproliferative and antimigratory leads” (Eur J Med Chem, 2013)

Legend:
RXF 393 = assay: Growth inhibition of human RXF393 cells assessed as cell growth at 10 uM after 48 hrs by sulforhodamine B assay; type: functional; conditions: RXF 393, 48 h, read-out: Activity
How it was run: (§1)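 Single-dose NCI-60 screen: adherent cells in RPMI 1640 with 5% FBS were exposed to 10 µM for 48 h at 37 °C after a 24 h preincubation. They were fixed in situ with cold TCA (10% final), stained with 0.4% SRB in 1% acetic acid, solubilized in 10 mM Tris base, and read at 515 nm. Percent growth was taken relative to time-zero and control plates.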

HT-29 = assay: Growth inhibition of human HT-29 cells assessed as cell growth at 10 uM after 48 hrs by sulforhodamine B assay; type: functional; conditions: HT-29, 48 h, read-out: Activity
How it was run: (§2)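 NCI-60 single-dose screen at 10 µM: cells in RPMI 1640 with 5% FBS, preincubated 24 h, then exposed 48 h at 37 °C. TCA fixation (16% final for suspension cells), SRB staining, absorbance 515 nm. Percent growth relative to time-zero and untreated control plates; negative values indicate cell kill.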

SN12C [1] = assay: Growth inhibition of human SN12C cells after 48 hrs by sulforhodamine B assay; type: functional
How it was run: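 NCI-60 five-dose screen. Cells were grown in RPMI 1640 with 5% FBS and 2 mM L-glutamine, plated at 5000–40,000 cells/well and incubated 24 h before dosing, with T0 plates TCA-fixed. DMSO stocks were diluted to doses of […] and exposed 48 h at 37 °C, 5% CO2. Cells were fixed with cold TCA (final 10%, 60 min, 4 °C), stained with 0.4% SRB in 1% acetic acid for 10 min, solubilized in 10 mM trizma base and read at 515 nm. GI50 is where 100×(T−T0)/(C−T0)=50.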

NCI-H322M [2] = assay: Growth inhibition of human NCI-H322M cells assessed as cell growth at 10 uM after 48 hrs by sulforhodamine B assay; type: functional; conditions: read-out: Activity; how it was run: as §1
COLO 205 = assay: Growth inhibition of human COLO205 cells assessed as cell growth at 10 uM after 48 hrs by sulforhodamine B assay; type: functional; conditions: COLO 205, 48 h, read-out: Activity; how it was run: as §2
A498 = assay: Growth inhibition of human A498 cells after 48 hrs by sulforhodamine B assay; type: functional; conditions: A498, 48 h
How it was run: (§3)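 NCI-60 screen: cells in RPMI 1640 with 5% FBS and 2 mM glutamine, 5000–40,000 cells/well, preincubated 24 h. Five concentrations (10-fold dilutions; 100 to 0.001 µM) applied for 48 h at 37 °C. TCA fixation, SRB stain, absorbance at 515 nm. Time-zero plates included; GI50 where 100×(T−T0)/(C−T0)=50.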

RPMI-8226 = assay: Growth inhibition of human RPMI8226 cells after 48 hrs by sulforhodamine B assay; type: functional; conditions: RPMI-8226, 48 h
How it was run: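 NCI-60 suspension lines in RPMI 1640 with 5% FBS and 2 mM L-glutamine, preincubated 24 h. A five-concentration 10-fold series (0.001–100 µM) was given for 48 h at 37 °C. Settled cells were fixed with 80% TCA (16% final), stained with SRB, and read at 515 nm. GI50 was taken where 100×(T−T0)/(C−T0)=50, with T0 plates fixed at drug addition.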

M14 [3] = assay: Growth inhibition of human M14 cells after 48 hrs by sulforhodamine B assay; type: functional; conditions: M14, 48 h; how it was run: as §3
SN12C [4] = assay: Growth inhibition of human SN12C cells assessed as cell growth at 10 uM after 48 hrs by sulforhodamine B assay; type: functional; conditions: read-out: Activity
How it was run: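 Single-dose NCI-60 test at 10 µM. Cells were grown in RPMI 1640 with 5% FBS and 2 mM L-glutamine, preincubated 24 h, with T0 plates TCA-fixed. Exposure was 48 h at 37 °C, 5% CO2. Cells were fixed with cold TCA (final 10%, 4 °C, 60 min), stained with SRB and read at 515 nm. Percent growth was taken relative to T0 and untreated control; negative values denote cell kill.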

[5] = Growth inhibition of human HCC2998 cells after 48 hrs by sulforhodamine B assay; type: functional; conditions: HCC 2998, 48 h; how it was run: as §3
MCF7 = assay: Antiproliferative activity against human MCF7 cells by MTT assay; type: functional, cell-based
How it was run: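 Cells plated at 8 × 10^3/well (MDA-MB-231) or 10^4/well (MCF7) in 96-well plates. Compounds fed in media with 5% FBS (MDA-MB-231) or 1% FBS (MCF7). MTT read-out of viable cells.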

[6] = Growth inhibition of human EKVX cells assessed as cell growth at 10 uM after 48 hrs by sulforhodamine B assay; type: functional; conditions: read-out: Activity; how it was run: as §2
HCT-116 = assay: Growth inhibition of human HCT116 cells assessed as cell growth at 10 uM after 48 hrs by sulforhodamine B assay; type: functional; conditions: HCT-116, 48 h, read-out: Activity; how it was run: as §2
OVCAR-8 = assay: Growth inhibition of human OVCAR8 cells assessed as cell growth at 10 uM after 48 hrs by sulforhodamine B assay; type: functional; conditions: OVCAR-8, 48 h, read-out: Activity; how it was run: as §1
CAKI-1 [7] = assay: Growth inhibition of human CAKI-1 cells after 48 hrs by sulforhodamine B assay; type: functional; conditions: CAKI-1, 48 h; how it was run: as §3
CAKI-1 [8] = assay: Growth inhibition of human CAKI-1 cells assessed as cell growth at 10 uM after 48 hrs by sulforhodamine B assay; type: functional; conditions: CAKI-1, 48 h, read-out: Activity; how it was run: as §2
SF-539 = assay: Growth inhibition of human SF539 cells after 48 hrs by sulforhodamine B assay; type: functional; conditions: SF-539, 48 h
How it was run: (§4)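 NCI-60 panel cells grown in RPMI 1640 with 5% FBS and 2 mM L-glutamine, seeded at 5000–40,000 cells/well and preincubated 24 h. Five 10-fold dilutions (0.001–100 µM) from DMSO stocks were added for 48 h at 37 °C. Adherent cells were fixed with cold TCA (10% final) for 60 min at 4 °C, stained with 0.4% SRB, and read at 515 nm. GI50 was set where 100×(T−T0)/(C−T0)=50.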

M14 [9] = assay: Growth inhibition of human M14 cells assessed as cell growth at 10 uM after 48 hrs by sulforhodamine B assay; type: functional; conditions: M14, 48 h, read-out: Activity; how it was run: as §2
NCI-H322M [10] = assay: Growth inhibition of human NCI-H322M cells after 48 hrs by sulforhodamine B assay; type: functional; how it was run: as §4
786-0 = assay: Growth inhibition of human 786-0 cells assessed as cell growth at 10 uM after 48 hrs by sulforhodamine B assay; type: functional; conditions: 786-0, 48 h, read-out: Activity; how it was run: as §2
MDA-MB-468 = assay: Growth inhibition of human MDA-MB-468 cells assessed as cell growth at 10 uM after 48 hrs by sulforhodamine B assay; type: functional; conditions: MDA-MB-468, 48 h, read-out: Activity; how it was run: as §1
MDA-MB-231 = assay: Growth inhibition of human MDA-MB-231 cells assessed as cell growth at 10 uM after 48 hrs by sulforhodamine B assay; type: functional; conditions: MDA-MB-231, 48 h, read-out: Activity; how it was run: as §1

SMILES	growth at 10 µM (RXF 393) [%]	growth at 10 µM (HT-29) [%]	GI50 (SN12C [1]) [µM]	growth at 10 µM (NCI-H322M [2]) [%]	growth at 10 µM (COLO 205) [%]	GI50 (A498) [µM]	GI50 (RPMI-8226) [µM]	GI50 (M14 [3]) [µM]	growth at 10 µM (SN12C [4]) [%]	GI50 [5] [µM]	IC50 (MCF7) [µM]	growth at 10 µM [6] [%]	growth at 10 µM (HCT-116) [%]	growth at 10 µM (OVCAR-8) [%]	GI50 (CAKI-1 [7]) [µM]	growth at 10 µM (CAKI-1 [8]) [%]	GI50 (SF-539) [µM]	growth at 10 µM (M14 [9]) [%]	GI50 (NCI-H322M [10]) [µM]	growth at 10 µM (786-0) [%]	also measured
CC(C)=CCC/C(C)=C/CC/C(C)=C/CC[C@]1(C)CCc2c3c(c(C)c(C)c2O1)OCN(CCCCO)C3	78.2	54.4	7.98	84.8	-16	> 10	5.15	5.99	76.8	1.84	> 20	108	-72.3	87.3	> 10	70.1	> 10	65.4	> 10	72.8	growth at 10 µM (MDA-MB-468): 57%; growth at 10 µM (MDA-MB-231): 37.9%
CC(C)=CCC/C(C)=C/CC/C(C)=C/CC[C@]1(C)CCc2c3c(cc(C)c2O1)OCN(CCCCO)C3	-96.3	2.06	16.3	48.5	-76.8	14.8	20.4	21	19.3	9.78	16.3	85.4	-96.7	-13.3	15.2	34	19.1	-45.8	17.2	-49.2	growth at 10 µM (MDA-MB-468): -63.2%; growth at 10 µM (MDA-MB-231): -48.2%
